# Compound activity: PubChem, several laboratories
# Sampled rows, rich in hits. Any-hit rate of the full collection: about 1.7%.
# Pemphigus Ab inh – human desmoglein-3 autoantibody binding inhibition | DSG3-coupled beads, scFv-anti-DSG3-GFP binding, flow cytometry; active compounds read low | 0.48% of 310,000 active | binding (percent of control), % at 10 µM;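 active = binding more than 3 SD below its plate's average and above zero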;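 also: hits lower antibody fragment binding to DSG3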
# Target sequence (P32926 whole entry, looked up, the tested form may be a part): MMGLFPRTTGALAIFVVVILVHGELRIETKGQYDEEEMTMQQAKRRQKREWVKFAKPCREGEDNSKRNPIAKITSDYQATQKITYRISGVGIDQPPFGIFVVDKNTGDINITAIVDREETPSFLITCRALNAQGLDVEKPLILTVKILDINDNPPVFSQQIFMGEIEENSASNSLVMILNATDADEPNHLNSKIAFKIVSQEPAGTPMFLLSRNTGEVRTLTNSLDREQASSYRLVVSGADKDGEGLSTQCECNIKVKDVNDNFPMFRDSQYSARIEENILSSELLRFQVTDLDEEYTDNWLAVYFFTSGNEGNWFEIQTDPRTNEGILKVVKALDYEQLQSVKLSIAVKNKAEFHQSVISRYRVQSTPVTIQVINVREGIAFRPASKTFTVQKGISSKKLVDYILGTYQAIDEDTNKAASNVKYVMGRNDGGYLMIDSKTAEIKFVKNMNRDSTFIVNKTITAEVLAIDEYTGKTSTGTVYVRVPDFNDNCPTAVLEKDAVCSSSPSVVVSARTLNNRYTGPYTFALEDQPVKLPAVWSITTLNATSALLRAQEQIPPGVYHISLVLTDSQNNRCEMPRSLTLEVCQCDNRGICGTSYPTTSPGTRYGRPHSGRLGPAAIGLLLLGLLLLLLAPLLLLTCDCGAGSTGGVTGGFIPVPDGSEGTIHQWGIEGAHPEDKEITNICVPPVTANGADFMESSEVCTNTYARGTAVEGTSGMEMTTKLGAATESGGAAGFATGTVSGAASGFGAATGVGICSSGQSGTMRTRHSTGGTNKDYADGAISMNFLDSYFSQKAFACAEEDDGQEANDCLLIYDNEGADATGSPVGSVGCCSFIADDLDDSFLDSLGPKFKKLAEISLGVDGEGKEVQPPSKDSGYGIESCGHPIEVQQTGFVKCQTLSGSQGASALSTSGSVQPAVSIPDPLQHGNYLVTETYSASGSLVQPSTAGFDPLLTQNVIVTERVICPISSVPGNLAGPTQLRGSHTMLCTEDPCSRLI
# Arr AP2 block – human beta-arrestin and AP2 interaction inhibition; FITC-arrestin peptide / GST-AP2 beads, flow cytometry; AP2 beta2 appendage carries R879A mutation; inhibition, % at 10 µM; 0.31% of 340,000 active; AID 504490;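 active = inhibition above a set limit, near 3 SD of compounds lacking own fluorescence, cut at about 54% in these data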;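 also: plate controls were DMSO wells for no effect and 5 µM unlabelled arrestin peptide for full effect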
#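 System: GST-AP2 R879A glutathione beads; medium: PBS, Tween 20 0.05%, BSA 0.1%; reagent: fluorescein-tagged arrestin peptide at 50 nM final; schedule: pre-incubation 12 min, peptide binding 1 h, room temperature; detection: flow cytometry, FL1 (488/535 nm); read-out: inhibition as reduced fluorescein signal on beads, percent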
# Neddyl block – cullin neddylation inhibition; TR-FRET cullin neddylation, biochemical; 0.58% of 360,000 active; inhibition, % at 25 µM; in the data active = inhibition above about 36%
# Efflux pump inh – antifungal efflux pump inhibition, Nile Red retention; S. cerevisiae Candida pump triplex; inhibition, % at 10 µM; 0.44% of 330,000 active; AID 485275;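 active = plate passing quality check with inhibition over a set limit, or well fluorescence over plate mean plus 4 SD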;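 also: Nile Red retained in pooled yeast measured as flow cytometry median fluorescence; 0% = buffer negative control and 100% = Enniatin B positive control; higher means more Nile Red kept so more efflux inhibition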
# Neddyl inh conf – confirmation of human cullin neddylation inhibitors; shares compounds with Neddyl block; TR-FRET cullin neddylation biochemical assay; calls only at 25 µM; 13% of 1,800 active; in the data active = inhibition above about 40%;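 also: neddylation substrate is the cullin 1 ring ligase complex with SKP2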
# * marks the source's active call; other numbers are inactive results; i = inactive; . = no result given; + = active, no number.
SMILES,Pemphigus Ab inh,Arr AP2 block,Neddyl block,Efflux pump inh,Neddyl inh conf
Clc1ccc(-c2nc3cnccn3c2Nc2ccc3c(c2)OCO3)cc1,101.6,10.5,40.6*,0.0,i
COC(=O)c1cccc([N+](=O)[O-])c1CN1CCCC(C(N)=O)C1 (centres undefined),115.4,6.2,42.0*,-0.1,i
Cc1ccc(NC(=O)Cc2ccc([N+](=O)[O-])cc2)c(Br)c1,6.2*,18.3,-8.9,-0.2,.
O=CN/C=C/c1cc(O)ccc1O,77.7*,4.7,32.5,0.0,.
O=C(NCCc1ccc(Cl)cc1Cl)C1=CC=CN2CCS(=O)(=O)N=C12,106.2,1.4,53.3*,-0.1,+
COC(=O)[C@]1(C)N[C@H](CN(C)C(=O)Nc2ccc(OC)cc2)[C@@H]2C(=O)N(C)C(=O)[C@@H]21,79.8*,-0.8,-8.2,-0.1,.
COC(=O)C1C(O)=C(C(C)=Nc2cccc3ccccc23)C(=O)CC1(C)C (centres undefined),112.0,1.8,45.2*,-0.1,i
O=C(N/N=C/c1c(O)n(-c2ccccc2Cl)c(=O)c2ccccc12)C1COc2ccccc2O1 (centres undefined),102.5,-5.1,48.1*,0.4,i
Cc1ccc(-c2cc3nc(C)cc(C)n3n2)cc1,97.5,-1.6,47.4*,-0.2,i
COc1ccc2oc(C(=O)N3CCN(S(=O)(=O)c4c(C)c(C)cc(C)c4C)CC3)c(C)c2c1,109.0,-15.5,-113.8,.,.
Cn1cc(-c2cccc(Cl)c2)cc(C#N)c1=O,98.8,7.3,39.2*,-0.2,i
CC(=O)c1ccc(NC(=O)CN2C(=O)/C(=C/C=C/c3ccccc3)SC2=S)cc1,80.2*,-1.0,-2.4,-0.3,.
COC(=O)c1ccccc1NC(=O)N1CCCC1,87.3,4.5,46.3*,-0.1,i
CCCCC1OC23CCCCC2C(C#N)(C(=N)O3)C1(C#N)C#N (centres undefined),95.7,-16.1,.,0.2,.
COc1c(C(=O)Nc2ccc(Br)cn2)ccc2ccccc12,95.6,25.2,9.8,-0.1,.
CN(C)CCN(Cc1cc2cc3c(cc2[nH]c1=O)OCO3)C(=S)NCc1ccco1,102.9,8.4,40.0*,-0.3,i
COc1cc2c(cc1OC)/C(=C/C(=O)c1ccccc1)NCC2,104.5,29.3,-3.5,-0.4,.
Cc1c(NC(C)c2cc(Cl)ccc2O)c(=O)n(-c2ccccc2)n1C (centres undefined),102.1,7.5,-3.9,-0.1,.
COCCCNC(=S)N(CCCO)Cc1cc2cc3c(cc2[nH]c1=O)OCO3,121.6,4.0,42.7*,-0.1,i
CN(C)CCCNC(=O)c1ccc(Oc2ccccc2)cc1,101.6,5.5,14.9,0.8,.
COc1ccc(OC)c(/C=N/NC(=O)CSc2cc(C)nc3c(OC)cccc23)c1,.,35.3,.,0.1,.
c1ccc2c(c1)CC1(CCCC1)N=C2N1CCOCC1,106.0,-9.1,5.6,-0.1,.
O=C(N/N=C/c1ccccn1)c1cc(-c2ccc(Br)cc2)nc2ccccc12,104.8,-2.8,46.2*,0.2,.
COc1ccc(-c2cc(C(=O)Nc3ccccc3SC)no2)cc1OC,99.1,-7.9,41.9*,0.1,i
Cc1cc(N/C(=N/S(=O)(=O)c2ccc(F)cc2)c2ccccc2)n(-c2ccccc2)n1,100.4,-7.8,51.8*,-0.3,i
SMILES,Pemphigus Ab inh,Arr AP2 block,Neddyl block,Efflux pump inh,Neddyl inh conf
CC(=O)c1ccc2c(c1)N(Cc1ccccc1)C(=O)C(C)S2 (centres undefined),.,.,-0.7,.,.
CCC(=O)N1CCC2(CC1)Oc1ccc(Cl)cc1C(=O)C21CC(c2cccnc2)=NO1 (centres undefined),100.3,1.1,-12.6,-0.2,.
O=C(Cn1nnc(-c2cc(C(F)(F)F)cc(C(F)(F)F)c2)n1)NNC(=S)Nc1ccc(Cl)cc1,.,-11.6,58.9*,-0.2,i
CC(C(=O)NC1CCCC1)N1C(=O)c2cccc3cccc1c23 (centres undefined),116.3,39.4,38.0*,0.0,i
Cc1ccnc(SC2CC(=O)N(c3ccc(Cl)cc3)C2=O)n1 (centres undefined),108.4,11.5,3.5,-0.1,.
COc1ccc(S(=O)(=O)N/N=C(/C)c2cccc(NC(=O)c3ccccc3Cl)c2)cc1,111.9,-7.8,-5.6,0.0,.
Cc1ccc(-c2nc(Nc3ccccc3)n[nH]2)cc1,36.6*,12.5,15.2,0.0,.
CC(C)Cc1nnc(NC(=O)C2CCN(C(=O)c3ccc(F)cc3)CC2)s1,101.2,0.8,6.8,0.2,.
CCN(C(=O)COC(=O)c1ccc(F)c(S(=O)(=O)N2CCOCC2)c1)C1CCS(=O)(=O)C1 (centres undefined),99.9,13.1,-2.9,0.1,.
CCN(CC)CCOC(=O)c1cccc2c1-c1ccccc1C2O (centres undefined),113.0,1.1,37.3*,0.2,i
COc1ccccc1C(=O)NCCC(=O)NCCOc1ccc(C)cc1,97.9,.,1.0,.,.
CN(C)c1ncc(S(=O)(=O)c2ccccc2)c(=O)[nH]1,96.4,1.3,8.0,-0.1,.
CS(=O)(=O)Nc1ccc(C(=O)N2CCCCC2)cc1,85.4,1.2,-2.1,0.0,.
CCCCCCc1c(C)[nH]c2nc3ccccc3n2c1=O,89.6,53.8,13.3,0.0,.
CCNc1nc(NC(C)C)nc(Oc2ccc(=O)n(C)n2)n1,96.7,-12.8,-7.2,-0.1,.
O=C(NC1CCCCC1)N(CCO)Cc1cc2cc3c(cc2[nH]c1=O)OCCO3,96.7,8.3,44.3*,0.0,i
O=C(Nc1ccc2c(c1)C(=O)NC2=O)c1cccc(C(F)(F)F)c1,101.1,3.6,40.4*,0.0,i
CC(C)c1ccc(S(=O)(=O)/N=C2/C=C(Sc3ncn[nH]3)C(=O)c3ccccc32)cc1,.,38.4,-13.0,-0.1,.
O=S1(=O)c2cccc3cccc(c23)N1CCBr,97.5,26.4,41.9*,-0.1,i
O=C(NCCCCNC(=O)c1ccc(Br)s1)c1ccc(Br)s1,61.3,9.7,-339.4,-0.2,.
O=C(CCSc1ccc(Br)cc1)Nc1cccnc1,88.3,-9.4,-4.9,0.0,.
CCCn1c(NC(=O)c2ccc(F)cc2)nc2ccccc21,114.8,16.7,-173.5,0.0,.
COc1cc(OC)cc(C(=O)NCC(=O)OCC(=O)/C=C2/N(C)c3ccccc3C2(C)C)c1,123.0,-25.4,52.3*,0.3,i
O=C(CSc1ccc2nnc(-c3cccnc3)n2n1)Nc1ccccc1C(F)(F)F,101.2,7.8,48.3*,0.2,.
c1ccc(Nc2cccc3c(Nc4ccccc4)cccc23)cc1,90.5,-10.1,38.2*,0.1,+
COc1ccc(/C=C/C(=O)NCc2ccc3c(c2)OCO3)cc1OC,108.2,31.7,42.5*,0.0,i
NC(=O)NOCc1ccccc1,106.8,28.9,7.6,0.1,.
CC1Cn2c(nnc2-c2cc3ccccc3cc2O)S1 (centres undefined),87.7,22.2,44.2*,0.1,i
CC(Oc1ccc(Cl)cc1)C(=O)N(C)CC(=O)Nc1ccc(N2CCOCC2)cc1 (centres undefined),105.1,0.4,0.5,-2.4,.
Cc1ccc2[nH]c(=O)c(C3=NN(C(=O)CCC(=O)O)C(c4cccs4)C3)c(-c3ccccc3)c2c1 (centres undefined),86.8,3.9,42.7*,0.2,i
